The record followed here is ChEMBL document CHEMBL2331523, “Regioselective synthesis of isoxazole-mercaptobenzimidazole hybrids and their in vivo analgesic and anti-inflammatory activity studies” (2013).

Common to all, as to assay type: functional
The subject of one test is Mus musculus. In words: Analgesic activity in mouse assessed as increase in paw withdrawal latency at 50 mg/kg after 120 mins by hot plate test (reference value: 6.07 +/- 0.057 secs).
Test [1] concerns Rattus norvegicus. In words: Antiinflammatory activity in rat assessed as inhibition of carrageenan-induced paw oedema at 50 mg/kg after 60 mins relative to untreated control. The note with it: 1 h. In a few lines:
(§1)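 Carrageenan-induced hind-paw oedema (Winter method). The text names both rats and mice. Test agents dosed at 100 mg/kg body weight, reference at 50 mg/kg body weight. Paw thickness measured in mm at 60 and 180 min after carrageenan injection. Percent oedema inhibition calculated against the saline control group. Six animals per group, mean ± SD. One-way ANOVA with Newman-Keuls test.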
(In general: Carrageenan injected into the paw causes an acute inflammation.)

Test [2] relates to Rattus norvegicus. In words: Antiinflammatory activity in rat assessed as inhibition of carrageenan-induced paw oedema at 50 mg/kg after 180 mins relative to untreated control. Particulars: 3 h. An outline of the steps:
as §1

`CC(C)=CCN1CC[C@]2(C)c3cc(O)ccc3C[C@H]1[C@H]2C` [(+)-PENTAZOCINE]: the Time with Mus musculus was determined as 14.1 s. The inhibition in vivo is the share of the control response that was lost under treatment. Take `O=C(O)Cc1ccccc1Nc1c(Cl)cccc1Cl` [DICLOFENAC]: the results for the inhibition in vivo at 50 mg/kg with Rattus norvegicus [1] and with Rattus norvegicus [2] were 44.5% and 45.8%, respectively.
